The target of experiment [1] is Cannabinoid receptor 2 (Mus musculus, UniProt P47936). In words: Binding affinity against Cannabinoid receptor 2 in mouse spleen. It counts as tissue-based. In short, it runs like this:
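Membranes from frozen mouse spleen (CB2), about 50 μg, prepared in silanized tubes. Incubated 1 h at 30 °C in TME with 0.1% fatty-acid-free BSA, 0.8 nM [3H]2 and varying ligand concentrations. Filtration, four ice-cold washes with buffer containing 0.5% BSA, then scintillation counting. Nonspecific binding defined with 100 nM 2. Three independent experiments in duplicate, normalized to specific binding; 95% confidence limits.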

For experiment [2], the target named is Cannabinoid receptor 1 (Rattus norvegicus, UniProt P20272). The experiment in a line: Binding affinity against Cannabinoid receptor 1 in rat forebrain.
Sequence of Cannabinoid receptor 1 (P20272 whole entry): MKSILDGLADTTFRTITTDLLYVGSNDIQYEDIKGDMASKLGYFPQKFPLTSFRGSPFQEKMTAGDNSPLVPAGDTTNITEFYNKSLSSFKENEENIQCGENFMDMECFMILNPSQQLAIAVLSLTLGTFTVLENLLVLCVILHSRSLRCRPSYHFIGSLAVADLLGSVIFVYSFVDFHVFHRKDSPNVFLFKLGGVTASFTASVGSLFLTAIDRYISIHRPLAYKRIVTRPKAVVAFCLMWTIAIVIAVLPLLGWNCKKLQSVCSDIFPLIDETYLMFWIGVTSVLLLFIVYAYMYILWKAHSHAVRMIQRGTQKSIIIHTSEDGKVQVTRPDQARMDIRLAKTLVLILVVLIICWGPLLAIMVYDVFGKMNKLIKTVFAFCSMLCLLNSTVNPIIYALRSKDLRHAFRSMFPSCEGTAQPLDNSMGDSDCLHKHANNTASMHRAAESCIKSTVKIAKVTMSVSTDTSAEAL
For experiment [3], the species on record is Cavia porcellus. In words: Dissociation constant [100(nM)] in myenteric plexus-longitudinal muscle of guinea pig small intestine using the cannabinoid receptor agonist. In kind it is functional, organism-based. An outline of the steps:
(§1)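 Guinea pig small intestine myenteric plexus-longitudinal muscle. Antagonist tested at the stated concentration against WIN55,212-2 inhibition of electrically evoked contractions. Drugs mixed with two parts Tween 80 by weight and dispersed in saline; Tween 80 served as the reference. Dose ratio from a symmetrical (2+2) dose parallel line assay on the steepest part of the curve. Kd = B/(x−1).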

Experiment [4] is filed under the species Mus musculus. In words: Dissociation constant [316(nM)] in mouse isolated vas deferens using the cannabinoid receptor agonist. It counts as functional, organism-based. In short, it runs like this: (§2)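 Mouse isolated vas deferens. Antagonist tested at the stated concentration against WIN55,212-2 inhibition of electrically evoked contractions. Drugs dispersed in saline with two parts Tween 80 by weight, with Tween 80 as the reference. Dose ratio (95% confidence limits) from a symmetrical 2+2 dose parallel line assay. Kd from (x−1) = B/Kd.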

Experiment [5] is filed under the species Cavia porcellus. In words: Dissociation constant [1000(nM)] in myenteric plexus-longitudinal muscle of guinea pig small intestine using the cannabinoid receptor agonist. In kind it is functional, organism-based. An outline of the steps:
as §1

The target of experiment [6] is T1, Cannabinoid receptor (Homo sapiens) (UniProt P34972+P21554). The experiment in a line: Ratio of the binding affinities against rat CB1 to that of mouse CB2; activity value is 1:7.2. It counts as protein assay.
T1 sequence (P21554 whole entry, looked up): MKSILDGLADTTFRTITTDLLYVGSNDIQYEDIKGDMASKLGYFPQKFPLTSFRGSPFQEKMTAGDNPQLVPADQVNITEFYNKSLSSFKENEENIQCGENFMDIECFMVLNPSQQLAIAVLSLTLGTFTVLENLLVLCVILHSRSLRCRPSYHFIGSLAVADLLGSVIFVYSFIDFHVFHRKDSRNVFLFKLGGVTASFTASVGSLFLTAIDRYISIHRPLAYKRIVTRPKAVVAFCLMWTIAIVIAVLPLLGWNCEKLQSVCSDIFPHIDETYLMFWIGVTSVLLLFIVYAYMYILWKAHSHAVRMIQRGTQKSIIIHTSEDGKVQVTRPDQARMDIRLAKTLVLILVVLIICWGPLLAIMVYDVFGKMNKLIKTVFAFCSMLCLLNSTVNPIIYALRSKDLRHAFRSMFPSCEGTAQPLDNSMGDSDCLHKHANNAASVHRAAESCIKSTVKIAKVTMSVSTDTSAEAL
T1 sequence (P34972 whole entry, looked up): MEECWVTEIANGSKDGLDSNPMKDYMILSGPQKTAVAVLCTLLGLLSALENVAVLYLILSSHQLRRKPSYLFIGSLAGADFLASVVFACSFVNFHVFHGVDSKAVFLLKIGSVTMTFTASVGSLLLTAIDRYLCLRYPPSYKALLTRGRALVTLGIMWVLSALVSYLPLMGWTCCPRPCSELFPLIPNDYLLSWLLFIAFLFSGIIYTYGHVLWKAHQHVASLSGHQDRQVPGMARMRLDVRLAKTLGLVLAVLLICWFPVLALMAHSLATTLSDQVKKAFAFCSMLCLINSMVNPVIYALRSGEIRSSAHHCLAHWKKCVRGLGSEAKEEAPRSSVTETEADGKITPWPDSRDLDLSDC
In experiment [7] the test system is Cannabinoid receptor CB1 (Rattus norvegicus) and CB2 (Mus musculus). The experiment in a line: Ratio of the binding affinities against rat CB1 to that of mouse CB2; activity value is 1:2.7.
The species entered for experiment [8] is Mus musculus. The experiment in a line: Dissociation constant [1000(nM)] in mouse isolated vas deferens using the cannabinoid receptor agonist. It counts as functional, organism-based. An outline of the steps:
as §2

For experiment [9], the species on record is Mus musculus. The experiment in a line: Dissociation constant [31.6(nM)] in mouse isolated vas deferens using the cannabinoid receptor agonist. In kind it is functional, organism-based. An outline of the steps:
as §2

Experiment [10] deals with Cannabinoid receptor CB1 (Rattus norvegicus) and CB2 (Mus musculus). In words: Ratio of the binding affinities against rat CB1 to that of mouse CB2; activity value is 1:37.
Experiment [11] has as its target T1, Cannabinoid receptor (Homo sapiens). In words: Ratio of the binding affinities against rat CB1 to that of mouse CB2; activity value is 1:17. It counts as protein assay.
For experiment [12] the target is unchanged. In words: Ratio of the binding affinities against rat CB1 to that of mouse CB2; activity value is 1:85. In kind it is protein assay.

Sequence of Cannabinoid receptor 2 (P47936 whole entry): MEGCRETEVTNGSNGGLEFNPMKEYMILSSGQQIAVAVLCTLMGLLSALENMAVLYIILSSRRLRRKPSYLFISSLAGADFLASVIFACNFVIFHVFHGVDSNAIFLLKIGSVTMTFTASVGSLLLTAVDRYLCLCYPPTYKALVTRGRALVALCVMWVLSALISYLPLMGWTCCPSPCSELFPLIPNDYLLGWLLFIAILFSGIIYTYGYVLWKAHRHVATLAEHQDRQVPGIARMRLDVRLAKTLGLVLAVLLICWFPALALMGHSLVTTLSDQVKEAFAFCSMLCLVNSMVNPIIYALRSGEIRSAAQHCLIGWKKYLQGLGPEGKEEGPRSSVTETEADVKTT

`Cc1c(C(=O)NN2CCCCC2)nn(-c2ccc(Cl)cc2Cl)c1-c1ccc(N)cc1`: the inhibition constant Ki (usually the dissociation constant of the complex between target and ligand, obtained from inhibition or displacement) in experiment [1] amounted to 958 nM; in [2] it was 81.5 nM. The Kd (commonly the equilibrium constant for the complex coming apart) in [3] worked out at 2.63 nM; in experiment [4], 42.6 nM.
With `Cc1c(C(=O)NN2CCCCC2)nn(-c2ccc(Cl)cc2Cl)c1-c1ccc([N+](=O)[O-])cc1`, the inhibition constant Ki in experiment [1] turned out to be 252 nM; in experiment [2], 57.5 nM. Also, the results for the Kd in experiment [5] and in experiment [4] were 2.9 nM and 5.31 nM, respectively.
With `Cc1c(C(=O)NCCO)nn(-c2ccc(Cl)cc2Cl)c1-c1ccc(Br)cc1`, the Ki stood at 19000 nM in experiment [1] and 1120 nM in experiment [2].
`Cc1c(C(=O)NN2CCCCC2)nn(-c2ccc(Cl)cc2)c1-c1ccc(Cl)cc1` gave a Ki in [1] of 836 nM.
Consider `Cc1c(C(=O)NC2CCCCC2)nn(-c2ccc(Cl)cc2Cl)c1-c1ccc(Br)cc1`, for which the results for the Ki in [1] and in experiment [2] were 1010 nM and 11.7 nM, respectively. In addition, the Ratio in [6] came out at 87.
In the case of `Cc1c(C(=O)NN2CCCCC2)nn(-c2ccc(Cl)cc2Cl)c1-c1ccccc1N`, the inhibition constant (Ki) stood at 931 nM in experiment [1] and 346 nM in experiment [2]. Moreover, the Kd in experiment [3] amounted to 11.2 nM; in [8] it was 118 nM. Further, the Ratio in experiment [7] is 2.7.
As for `Cc1c(C(=O)NN2CCCCC2)nn(-c2ccc(Cl)cc2Cl)c1-c1ccccc1I`, the Ki in experiment [1] worked out at 577 nM; in experiment [2] it was 53.8 nM. For the same compound, the Kd in [9] came out at 7.83 nM; in [5] it was 5.87 nM.
For the compound `Cc1c(C(=O)N2CCCCC2)nn(-c2ccc(Cl)cc2Cl)c1-c1ccc(Br)cc1`, the values for the Ki in experiment [1] and in experiment [2] were 4580 nM and 125 nM, respectively. Moreover, the Ratio in experiment [10] was 37. Also, the figures for the Kd in experiment [8] and in [5] were 172 nM and 4.72 nM, respectively.
Take `Cc1c(C(=O)N(C)C2CCCCC2)nn(-c2ccc(Cl)cc2Cl)c1-c1ccc(Br)cc1`: the Ki was 1260 nM in [1] and 76.7 nM in [2].
Take `Cc1c(C(=O)NN2CCCCC2)nn(-c2ccc(Cl)cc2Cl)c1-c1ccc(I)cc1`: the values for the Kd in [3] and in experiment [9] were 0.22 nM and 0.5 nM, respectively.
On to `Cc1c(C(=O)NN2CCCCC2)nn(-c2ccc(Cl)cc2Cl)c1-c1ccccc1`, for which the Ki in [1] was determined as 217 nM. For the same compound, the Kd in [5] was found to be 7 nM; in [4] it was 28 nM.
Take `Cc1c(C(=O)Nc2ccccc2)nn(-c2ccc(Cl)cc2Cl)c1-c1ccc(Br)cc1`: the values for the Ki in experiment [1] and in experiment [2] were 6750 nM and 31.1 nM, respectively. Moreover, the Ratio in [11] is 217.
For `Cc1c(C(=O)NN2CCCCCC2)nn(-c2ccc(Cl)cc2Cl)c1-c1ccc(Br)cc1`, the Ki in experiment [1] was found to be 215 nM; in [2], 7.85 nM. For the same compound, in experiment [12], the Ratio is 28. The results for the Kd in experiment [5] and in experiment [4] were 0.38 nM and 6.8 nM, respectively.
`Cc1c(C(=O)NN2CCOCC2)nn(-c2ccc(Cl)cc2Cl)c1-c1ccc(Br)cc1`: the inhibitory constant (Ki) in experiment [1] was determined as 2450 nM; in experiment [2], 53.9 nM.
Turning to `Cc1c(C(=O)NN2CCCCC2)nn(-c2ccc(Cl)cc2Cl)c1-c1ccccc1[N+](=O)[O-]`, the values for the inhibitory constant (Ki) in experiment [1] and in experiment [2] were 691 nM and 255 nM, respectively. Also, the Ratio in experiment [7] was 2.7. The Kd in experiment [5] was 5.96 nM; in [4], 25.4 nM.
With `Cc1c(C(=O)N2CCN(C)CC2)nn(-c2ccc(Cl)cc2Cl)c1-c1ccc(Br)cc1`, the Ki in experiment [1] turned out to be 2340 nM; in experiment [2], 326 nM. Further, the Kd is 325 nM in [8] and 12.3 nM in experiment [5].
As for `Cc1c(C(=O)NN2CCCCC2)nn(-c2ccc(Cl)cc2Cl)c1-c1ccc(Br)cc1`, the inhibition constant Ki was 1430 nM in experiment [1] and 16.8 nM in [2]. Besides, the values for the Kd in [3] and in experiment [9] were 0.32 nM and 2.64 nM, respectively. Moreover, the Ratio in experiment [12] was determined as 85.
`CCc1c(C)c(C(=O)NN2CCCCC2)nn1-c1ccc(Cl)cc1Cl`: the Ki in [1] was found to be 744 nM; in experiment [2] it was 183 nM.
Regarding `Cc1c(C(=O)NN2CCCCC2)nn(-c2ccc(Cl)cc2Cl)c1-c1ccc(Cl)cc1` [RIMONABANT], the Kd is 0.25 nM in experiment [3] and 1.98 nM in [9].

These data come from ChEMBL document CHEMBL1132593, “Structure-activity relationships of pyrazole derivatives as cannabinoid receptor antagonists” (J Med Chem, 1999).
